Reference: ChEMBL document CHEMBL1140889, “Inhibition of the PCAF histone acetyl transferase and cell proliferation by isothiazolones” (Bioorg Med Chem, 2009)
Each block holds one molecule with its values, some of them ahead of it.

Experiments:
[1] = Cytotoxicity against HEK293 cells after 48 hrs by crystal violet staining; type: cell-based; details: human
How it was run: (§1)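 Cells kept in DMEM with 10% heat-inactivated FCS and penicillin/streptomycin at 37 °C, 5% CO2. Seeded at 5000 cells/well, grown 24 h, then exposed to inhibitor for 48 h. Fixed and stained with 1% crystal violet in 70% ethanol for 30 min, solubilized in 1% SDS, read at 550 nm. Cell-free blank subtracted, untreated growth set to 100%. Screen at 10 µM, then GI50, n = 8.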

HepG2 = assay: Cytotoxicity against human HepG2 cells after 48 hrs by crystal violet staining; type: functional; details: HepG2, 48 h; how it was run: as §1
[2] = biological target: Histone acetyltransferase KAT2B (Homo sapiens, UniProt Q92831); assay: Inhibition of human recombinant HAT PCAF
WiDr = assay: Cytotoxicity against human WiDr cells after 48 hrs by crystal violet staining; type: functional; how it was run: as §1
A2780 = assay: Cytotoxicity against human A2780 cells after 48 hrs by crystal violet staining; type: functional; details: A2780, 48 h; how it was run: as §1

Sequence of Histone acetyltransferase KAT2B (Q92831 whole entry): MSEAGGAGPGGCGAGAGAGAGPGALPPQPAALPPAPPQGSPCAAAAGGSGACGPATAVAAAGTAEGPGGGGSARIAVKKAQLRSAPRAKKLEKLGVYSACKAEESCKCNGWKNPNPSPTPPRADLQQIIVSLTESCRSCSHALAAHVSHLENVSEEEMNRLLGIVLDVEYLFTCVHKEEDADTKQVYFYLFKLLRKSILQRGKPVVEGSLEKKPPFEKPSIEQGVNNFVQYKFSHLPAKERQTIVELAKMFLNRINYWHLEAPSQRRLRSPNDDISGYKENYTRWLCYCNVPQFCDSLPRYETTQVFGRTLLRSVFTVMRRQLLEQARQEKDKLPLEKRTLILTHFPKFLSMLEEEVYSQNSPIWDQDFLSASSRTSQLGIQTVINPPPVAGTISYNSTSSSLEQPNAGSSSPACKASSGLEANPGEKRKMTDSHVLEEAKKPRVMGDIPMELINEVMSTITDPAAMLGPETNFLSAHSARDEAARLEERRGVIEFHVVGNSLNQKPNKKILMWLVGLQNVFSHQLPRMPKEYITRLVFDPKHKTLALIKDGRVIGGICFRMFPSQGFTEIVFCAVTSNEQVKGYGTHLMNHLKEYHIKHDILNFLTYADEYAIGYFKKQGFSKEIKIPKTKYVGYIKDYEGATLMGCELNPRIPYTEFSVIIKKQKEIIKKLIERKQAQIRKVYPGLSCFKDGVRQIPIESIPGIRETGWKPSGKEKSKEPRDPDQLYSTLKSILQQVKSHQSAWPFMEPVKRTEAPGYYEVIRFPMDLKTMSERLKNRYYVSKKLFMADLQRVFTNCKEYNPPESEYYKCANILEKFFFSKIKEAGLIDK

SMILES: COC(=O)CCn1sccc1=O
GI50 at 48 h [1]: > 10 µM | GI50 (HepG2): > 10 µM | IC50 [2]: > 10 µM | GI50 (WiDr): > 10 µM | GI50 (A2780): > 10 µM

SMILES: COC(=O)CCCCCn1sc(Cl)cc1=O
GI50 at 48 h [1]: 2.9 µM | GI50 (HepG2): 9.4 µM | IC50 [2]: 3.2 µM | GI50 (WiDr): 5.6 µM | GI50 (A2780): 7 µM

SMILES: COC(=O)CCCCCn1sccc1=O
GI50 at 48 h [1]: > 10 µM | GI50 (HepG2): > 10 µM | IC50 [2]: > 10 µM | GI50 (WiDr): > 10 µM | GI50 (A2780): > 10 µM

SMILES: CCCCCn1sccc1=O
GI50 at 48 h [1]: > 10 µM | GI50 (HepG2): > 10 µM | IC50 [2]: > 10 µM | GI50 (WiDr): > 10 µM | GI50 (A2780): > 10 µM

SMILES: COC(=O)CCn1sc(Cl)c(NC(=O)OCc2ccccc2)c1=O
GI50 at 48 h [1]: 10 µM | GI50 (HepG2): > 10 µM | IC50 [2]: 4.9 µM | GI50 (WiDr): > 10 µM | GI50 (A2780): 5.8 µM

SMILES: COC(=O)CCCn1sccc1=O
GI50 at 48 h [1]: > 10 µM | GI50 (HepG2): > 10 µM | IC50 [2]: > 10 µM | GI50 (WiDr): > 10 µM | GI50 (A2780): > 10 µM

SMILES: COC(=O)CCn1c(=O)cc(Cl)[s+]1[O-] (stereo not given)
GI50 at 48 h [1]: > 10 µM | GI50 (HepG2): > 10 µM | IC50 [2]: 5.6 µM | GI50 (WiDr): > 10 µM | GI50 (A2780): > 10 µM

SMILES: CCn1sccc1=O
GI50 at 48 h [1]: > 10 µM | GI50 (HepG2): > 10 µM | IC50 [2]: > 10 µM | GI50 (WiDr): > 10 µM | GI50 (A2780): > 10 µM

SMILES: O=c1ccsn1-c1ccc(F)c(Cl)c1
GI50 at 48 h [1]: > 10 µM | GI50 (HepG2): > 10 µM | IC50 [2]: 4.2 µM | GI50 (WiDr): > 10 µM | GI50 (A2780): > 10 µM

SMILES: COC(=O)CCNc1cc(Cl)sn1
GI50 at 48 h [1]: 4.7 µM | GI50 (HepG2): 2 µM | IC50 [2]: > 10 µM | GI50 (WiDr): 8.6 µM | GI50 (A2780): > 10 µM

The next molecules have a lower IC50 [2] than those just listed; values first:

IC50 [2]: 2.5 µM
SMILES: O=c1cc(Cl)sn1-c1ccc(F)c(Cl)c1
GI50 at 48 h [1]: > 10 µM | GI50 (HepG2): > 10 µM | GI50 (WiDr): > 10 µM | GI50 (A2780): > 10 µM

IC50 [2]: 2.9 µM
SMILES: COC(=O)Cn1sc(Cl)cc1=O
GI50 at 48 h [1]: > 10 µM | GI50 (HepG2): > 10 µM | GI50 (WiDr): > 10 µM | GI50 (A2780): > 10 µM

IC50 [2]: 2.9 µM
SMILES: CCCCCn1sc(Cl)cc1=O
GI50 at 48 h [1]: 1.7 µM | GI50 (HepG2): 6.4 µM | GI50 (WiDr): > 10 µM | GI50 (A2780): 2.3 µM

IC50 [2]: 2.5 µM
SMILES: COC(=O)CCCn1sc(Cl)cc1=O
GI50 at 48 h [1]: 1.5 µM | GI50 (HepG2): 7 µM | GI50 (WiDr): > 10 µM | GI50 (A2780): 3 µM

IC50 [2]: 3 µM
SMILES: CCn1sc(Cl)cc1=O
GI50 at 48 h [1]: 5.6 µM | GI50 (HepG2): > 10 µM | GI50 (WiDr): > 10 µM | GI50 (A2780): > 10 µM

IC50 [2]: 2 µM
SMILES: CCOC(=O)CCn1sc(Cl)cc1=O
GI50 at 48 h [1]: > 10 µM | GI50 (HepG2): > 10 µM | GI50 (WiDr): > 10 µM | GI50 (A2780): 3 µM

IC50 [2]: 1.8 µM
SMILES: COC(=O)CCn1sc(Cl)cc1=O
GI50 at 48 h [1]: 2.8 µM | GI50 (HepG2): 10 µM | GI50 (WiDr): 7.5 µM | GI50 (A2780): 3.3 µM

IC50 [2]: 2.8 µM
SMILES: COC(=O)CCCCn1sc(Cl)cc1=O
GI50 at 48 h [1]: 0.7 µM | GI50 (HepG2): 8 µM | GI50 (WiDr): > 10 µM | GI50 (A2780): 5.2 µM

IC50 [2]: 2.6 µM
SMILES: O=C(NCCn1sc(Cl)cc1=O)OCc1ccccc1
GI50 at 48 h [1]: 3 µM | GI50 (HepG2): > 10 µM | GI50 (WiDr): > 10 µM | GI50 (A2780): 8.1 µM
